According to ChEMBL document CHEMBL3297687, “Eremophilane-type sesquiterpenoids with diverse skeletons from Ligularia sagitta” (J Nat Prod, 2014):
Values after ≈ are worked out from the molar mass of the structure shown.

Assays:
Bacillus subtilis = test: Antibacterial activity against Bacillus subtilis grown in sheep blood agar media assessed as concentration required to inhibit bacterial growth due to absence of hemolysis of erythrocytes after 18 hrs by […] broth dilution method; type: functional
Outline: (§1)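 Colonies from overnight culture on 5% sheep blood agar were suspended in Mueller−Hinton broth to 0.5 McFarland (about 1.5 × 10^8 CFU/mL), then diluted 10-fold. Aqueous stocks (1 g/L) were used at once and doubly diluted 250−0.125 μg/mL in Mueller−Hinton broth with 5% defibrinated sheep blood. Final inoculum was 2 × 10^5−7 × 10^5 CFU/mL. Plates were incubated 18 h at 35 °C. MIC was taken as the lowest concentration with no growth, shown by absence of erythrocyte hemolysis. Triplicate; ampicillin control.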

Escherichia coli = test: Antibacterial activity against Escherichia coli grown in sheep blood agar media assessed as concentration required to inhibit bacterial growth due to absence of hemolysis of erythrocytes after 18 hrs by […] broth dilution method; type: functional; outline: as §1
Staphylococcus aureus = test: Antibacterial activity against Staphylococcus aureus grown in sheep blood agar media assessed as concentration required to inhibit bacterial growth due to absence of hemolysis of erythrocytes after 18 hrs by […] broth dilution method; type: functional; outline: as §1
[1] = system: Pectobacterium carotovorum; test: Antibacterial activity against Erwinia carotovora grown in sheep blood agar media assessed as concentration required to inhibit bacterial growth due to absence of hemolysis of erythrocytes after 18 hrs by […] broth dilution method; type: functional; outline: as §1
Bacillus cereus = test: Antibacterial activity against Bacillus cereus grown in sheep blood agar media assessed as concentration required to inhibit bacterial growth due to absence of hemolysis of erythrocytes after 18 hrs by […] broth dilution method; type: functional; outline: as §1
[2] = Cytotoxicity against human […] cells after 48 hrs by SRB method; type: functional, cell-based
HeLa = test: Cytotoxicity against human HeLa cells after 48 hrs by SRB method; type: functional, cell-based
HL-60 = test: Cytotoxicity against human HL60 cells after 48 hrs by SRB method; type: functional, cell-based; conditions: HL-60, 48 h

Row | SMILES | MIC (Bacillus subtilis) [µg/mL] | MIC (Escherichia coli) [µg/mL] | MIC (Staphylococcus aureus) [µg/mL] | MIC [1] [µg/mL] | MIC (Bacillus cereus) [µg/mL] | IC50 [2] [µM] | IC50 (HeLa) [µM] | IC50 (HL-60) [µM]
1 | C=C(CO)C(=O)O[C@@H]1C2=C(C)C(=O)O[C@@]2(O)C[C@@]23O[C@@H]2CC[C@H](C)[C@@]13C | 15.5 (≈ 42.5 µM) | 7.25 (≈ 19.9 µM) | 7.25 (≈ 19.9 µM) | 7.25 (≈ 19.9 µM) | 7.25 (≈ 19.9 µM) | – | – | –
2 | CC1=C2[C@@H](O)[C@]3(C)[C@@H](C)CC[C@H]4O[C@]43C[C@@]2(O)OC1=O | 125 (≈ 446 µM) | 125 (≈ 446 µM) | 125 (≈ 446 µM) | 125 (≈ 446 µM) | 62.5 (≈ 223 µM) | – | – | –
3 | CC(=O)[C@@]12O[C@@H]1[C@@]1(C)C(=CC2=O)[C@H](O)CC[C@@H]1C | > 250 | 31.2 (≈ 125 µM) | > 250 | 62.5 (≈ 250 µM) | > 250 | 13 | 13 | 13
4 | CC(=O)C1=C[C@@]2(C)C(=CC1=O)[C@H](O)CC[C@@H]2C | > 250 | 31.2 (≈ 133 µM) | > 250 | > 250 | > 250 | – | – | –
5 | C/C=C(/CO)C(=O)O[C@@H]1C2=C(C)C(=O)O[C@]2(OC)C[C@@]23O[C@@H]2CC[C@H](C)[C@@]13C | 125 (≈ 319 µM) | 62.5 (≈ 159 µM) | 125 (≈ 319 µM) | 125 (≈ 319 µM) | 62.5 (≈ 159 µM) | 13 | 13 | 13
6 | C/C=C(/CO)C(=O)O[C@@H]1C2=C(C)C(=O)O[C@@]2(O)C[C@@]23O[C@@H]2CC[C@H](C)[C@@]13C | 7.25 (≈ 19.2 µM) | 7.25 (≈ 19.2 µM) | 7.25 (≈ 19.2 µM) | 7.25 (≈ 19.2 µM) | 15.5 (≈ 41 µM) | – | – | –
7 | CC1(C)S[C@@H]2[C@H](NC(=O)[C@H](N)c3ccccc3)C(=O)N2[C@H]1C(=O)O [AMPICILLIN] | 12.5 (≈ 35.8 µM) | 100 (≈ 286 µM) | 25 (≈ 71.5 µM) | 100 (≈ 286 µM) | 25 (≈ 71.5 µM) | – | – | –
8 | CO[C@@]12[C@H](COC(N)=O)C3=C(C(=O)C(C)=C(N)C3=O)N1C[C@@H]1N[C@@H]12 [MITOMYCIN] | – | – | – | – | – | 3 | 3 | 3
